Test results from ChEMBL document CHEMBL1136932, “Discovery, SAR, and pharmacokinetics of a novel 3-hydroxyquinolin-2(1H)-one series of potent D-amino acid oxidase (DAAO) inhibitors” (J Med Chem, 2009).
One block for each compound: values may come before it. Activity calls are given as the source filed them. The rule behind the calls is not given here.

Columns and labels:
[1] = Displacement of [3H]glycine from NMDA receptor at 10 uM
[2] = target: T1, D-aspartate oxidase (Homo sapiens, UniProt Q99489); assay: Inhibition of human recombinant DDO expressed in sf9 insect cells assessed as degradation of D-aspartic acid by fluorescence assay
T1 sequence (Q99489 whole entry): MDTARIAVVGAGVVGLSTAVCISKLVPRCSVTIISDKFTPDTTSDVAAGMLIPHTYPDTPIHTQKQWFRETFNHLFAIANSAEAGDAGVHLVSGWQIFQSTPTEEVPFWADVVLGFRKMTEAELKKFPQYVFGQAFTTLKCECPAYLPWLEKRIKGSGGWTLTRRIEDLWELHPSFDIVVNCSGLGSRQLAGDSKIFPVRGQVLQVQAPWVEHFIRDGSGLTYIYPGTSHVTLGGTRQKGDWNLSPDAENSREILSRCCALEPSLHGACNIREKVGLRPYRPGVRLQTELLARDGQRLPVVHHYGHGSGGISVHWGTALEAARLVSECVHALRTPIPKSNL

[3] = Ratio of drug level in brain to plasma in 129/SVEV mouse at 10 mg/kg, sc after 4 hrs; conditions: read-out: BPR
[4] = Dissociation constant, pKa of the compound; format: physicochemical
[5] = target: D-amino-acid oxidase (Rattus norvegicus, UniProt O35078); assay: Inhibition of rat recombinant DAAO expressed in sf9 insect cells assessed as degradation of D-serine by fluorescence assay
Sequence of D-amino-acid oxidase (O35078 whole entry): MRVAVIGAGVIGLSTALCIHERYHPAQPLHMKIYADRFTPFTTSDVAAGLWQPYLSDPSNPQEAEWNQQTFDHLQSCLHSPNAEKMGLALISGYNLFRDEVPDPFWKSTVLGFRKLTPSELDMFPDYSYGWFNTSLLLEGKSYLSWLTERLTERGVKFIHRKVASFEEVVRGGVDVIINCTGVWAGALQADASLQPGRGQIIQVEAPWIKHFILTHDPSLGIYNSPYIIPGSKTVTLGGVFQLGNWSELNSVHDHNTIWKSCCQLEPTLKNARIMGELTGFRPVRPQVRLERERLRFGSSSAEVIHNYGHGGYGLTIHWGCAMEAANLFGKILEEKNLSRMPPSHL

[6] = Half life in Sprague-Dawley CD rat at 3 mg/kg, po and 1 mg/kg, iv; format: ADME, organism-based; conditions: in vivo
[7] = system: Rattus norvegicus; assay: Volume of distribution in Sprague-Dawley CD rat at 3 mg/kg, po and 1 mg/kg, iv; format: ADME, organism-based; conditions: in vivo
[8] = Cmax in Sprague-Dawley CD rat at 3 mg/kg, po; format: ADME, organism-based; set-up: dose 3 mg/kg, route oral; conditions: in vivo
[9] = Oral bioavailability in Sprague-Dawley CD rat at 3 mg/kg; format: ADME, organism-based; conditions: in vivo
[10] = Clearance in Sprague-Dawley CD rat plasma at 3 mg/kg, po and 1 mg/kg, iv; format: ADME, organism-based
[11] = system: Brain; assay: Free drug level in 129/SVEV mouse brain at 10 mg/kg, sc after 4 hrs; conditions: in vivo
[12] = Fraction unbound in Sprague-Dawley CD rat brain at 56 mg/kg, sc after 4 hrs; format: ADME, organism-based; set-up: dose 56 mg/kg, route subcutaneous
[13] = system: Brain; assay: Free drug level in Sprague-Dawley CD rat brain at 56 mg/kg, sc after 4 hrs; format: ADME, organism-based; set-up: dose 56 mg/kg, route subcutaneous; conditions: in vivo
[14] = Ratio of drug level in brain to plasma in Sprague-Dawley CD rat at 56 mg/kg, sc after 4 hrs; format: ADME, organism-based; set-up: dose 56 mg/kg, route subcutaneous; conditions: read-out: BPR
[15] = system: Mus musculus; assay: Elevation of D-serine level in 129/SVEV mouse cerebellum at 10 mg/kg, sc after 4 hrs by LC/MS-MS analysis; format: functional, organism-based; set-up: dose 10 mg/kg
Outline: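 Male rats (1-2 mL/kg) or male mice (10 mL/kg) received compound or vehicle sc in 5% DMSO/5% Cremophor EL/90% saline. At 4 h, cerebella were taken under CO2 anesthesia, homogenized in 3 volumes PBS and extracted with 16 volumes acetonitrile, and the supernatant was dried.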

IC50 [2]: 21.5 µM
SMILES: Cc1ccc2cc(O)c(=O)[nH]c2c1

IC50 [2]: > 43.4 µM
SMILES: O=c1[nH]c2c(Cl)cccc2cc1O

half-life [6]: 5.4 h
Vd [7]: 1.2 L/kg
Cmax [8]: 754 ng/mL
bioavailability [9]: 38%
inhibition [1]: < 50%
IC50 [2]: 22.4 µM
clearance [10]: 15 mL/min/kg
SMILES: O=c1[nH]c2cc(F)ccc2cc1O

Kp at 4 h [3]: 2
Drug uptake [11]: 15 nM
Vd [7]: 10.8 L/kg
fraction unbound at 4 h [12]: 0.22
Cmax [8]: 5.5 ng/mL
Drug uptake [13]: 670 nM
bioavailability [9]: 0.9%
inhibition [1]: 29%
pKa [4]: 8.7
clearance [10]: 46 mL/min/kg
Kp at 4 h [14]: 0.7
SMILES: O=c1[nH]c2ccccc2cc1O

IC50 [2]: > 50 µM
SMILES: O=c1[nH]c2ccc(Cl)cc2cc1O

half-life [6]: 0.9 h
Vd [7]: 2.3 L/kg
Cmax [8]: 216 ng/mL
bioavailability [9]: 44%
inhibition [1]: < 50%
clearance [10]: 72 mL/min/kg
SMILES: O=c1[nH]c2ccc(F)cc2cc1O

IC50 [2]: > 36 µM
SMILES: O=c1[nH]c2ccncc2cc1O

inhibition [1]: < 50%
IC50 [2]: 206 µM
IC50 [5]: 0.04 µM
SMILES: O=c1[nH]c2cccc(Cl)c2cc1O

inhibition [1]: < 50%
IC50 [2]: 64 µM
SMILES: O=c1[nH]c2cccc(F)c2cc1O

Continued, compound first:

SMILES: O=c1[nH]c2c(F)cccc2cc1O
inhibition [1]: < 50%

SMILES: Cc1cccc2cc(O)c(=O)[nH]c12
IC50 [2]: 31.6 µM

SMILES: O=C(O)c1cc2occc2[nH]1
Kp at 4 h [3]: 0.8
IC50 [2]: > 19.5 µM
pKa [4]: 4
IC50 [5]: 0.424 µM

SMILES: O=c1[nH]c2nccnc2cc1O
IC50 [2]: > 50 µM

SMILES: O=c1[nH]c2cnccc2cc1O
IC50 [2]: > 50 µM

SMILES: Cc1c(O)c(=O)[nH]c2ccccc12
IC50 [2]: 32.3 µM

SMILES: CCc1cccc2cc(O)c(=O)[nH]c12
IC50 [2]: > 50 µM

SMILES: O=c1[nH]c2ncccc2cc1O
inhibition [1]: < 50%
IC50 [2]: > 7.64 µM

SMILES: O=c1[nH]c2ncc(F)c(Cl)c2cc1O
Kp at 4 h [3]: 0.1
Drug uptake [11]: 12 nM
Activity [15]: Active

SMILES: Cc1cc(C(=O)O)n[nH]1
pKa [4]: 4

SMILES: Cc1cccc2[nH]c(=O)c(O)cc12
inhibition [1]: < 50%

SMILES: O=c1[nH]c2cccnc2cc1O
IC50 [2]: > 50 µM

SMILES: CCc1cccc2[nH]c(=O)c(O)cc12
inhibition [1]: < 50%

SMILES: Oc1noc2cc(Cl)ccc12
pKa [4]: 4
